Values after ≈ are worked out from the molar mass of the structure shown.
Legend:
[1] = test system: MCF7; assay: Cytotoxicity against human MCF7 cells; format: functional, cell-based
How it was run: (§1)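 Human Hep3B hepatocellular carcinoma and MCF-7 breast carcinoma lines; cytotoxicity reported as IC50 in µg/mL; doxorubicin included as positive control.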

[2] = test system: A549; assay: Cytotoxicity against human A549 cells; format: functional, cell-based
How it was run: (§2)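 Panel lines are HepG2 hepatocellular carcinoma, MDA-MB-231 breast carcinoma and A-549 lung carcinoma (human); cytotoxicity evaluated alongside Hep3B and MCF-7 in the same screen.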

[3] = test system: HepG2; assay: Cytotoxicity against human HepG2 cells; format: functional, cell-based; how it was run: as §2
[4] = test system: MDA-MB-231; assay: Cytotoxicity against human MDA-MB-231 cell; format: functional, cell-based; how it was run: as §2
[5] = Cytotoxicity against human Hep3B cells; format: functional, cell-based, Hep 3B2; how it was run: as §1

SMILES: COCC1=C2[C@@H](OC(C)=O)C[C@@]3(C)O[C@@]2(OC1=O)[C@H](O)[C@@]1(C)CC[C@]3(O)O1 [SPICATOLIDE G]
- IC50 [1]: 4.8 µg/mL (≈ 12.5 µM)
- IC50 [2]: > 5 µg/mL
- IC50 [3]: > 5 µg/mL
- IC50 [4]: > 5 µg/mL
- IC50 [5]: 6.1 µg/mL (≈ 15.9 µM)

SMILES: CC(=O)OCC1=C2[C@@H](OC(C)=O)C[C@@]3(C)O[C@]2(C[C@](C)(O)CCC3=O)OC1=O [SPICATOLIDE A]
- IC50 [2]: > 5 µg/mL
- IC50 [3]: > 5 µg/mL
- IC50 [4]: > 5 µg/mL

SMILES: COc1cccc2c1C(=O)c1c(O)c3c(c(O)c1C2=O)C[C@@](O)(C(=O)CO)C[C@@H]3O[C@H]1C[C@H](N)[C@H](O)[C@H](C)O1 [DOXORUBICIN]
- IC50 [5]: 0.06 µg/mL (≈ 0.11 µM)

SMILES: CC(=O)OCC1=C2/C(=C\[C@@]3(C)CC[C@](O)(O3)[C@@](C)(O)C[C@@H]2O)OC1=O [PITOCARPHIN D]
- IC50 [2]: > 5 µg/mL
- IC50 [3]: > 5 µg/mL
- IC50 [4]: > 5 µg/mL

SMILES: COCC1=C2[C@@H](O)C[C@@]3(C)O[C@]2(C[C@](C)(O)CCC3=O)OC1=O [SPICATOLIDE F]
- IC50 [1]: 2.4 µg/mL (≈ 7.35 µM)
- IC50 [2]: > 5 µg/mL
- IC50 [3]: > 5 µg/mL
- IC50 [4]: > 5 µg/mL
- IC50 [5]: 3.2 µg/mL (≈ 9.81 µM)

SMILES: COCC1=C2/C(=C\[C@@]3(C)CC[C@](O)(O3)[C@@](C)(O)C[C@@H]2OC(C)=O)OC1=O
- IC50 [2]: > 5 µg/mL
- IC50 [3]: > 5 µg/mL
- IC50 [4]: > 5 µg/mL

SMILES: COCC1=C2[C@@H](OC(C)=O)C[C@@](C)(OC(C)=O)[C@@]3(O)CC[C@@](C)(O)[C@H](OC(C)=O)[C@@]23OC1=O
- IC50 [2]: > 5 µg/mL
- IC50 [3]: > 5 µg/mL
- IC50 [4]: > 5 µg/mL

SMILES: COCC1=C2/C(=C\[C@@]3(C)CC[C@](O)(O3)[C@@](C)(O)C[C@@H]2O)OC1=O [SPICATOLIDES D]
- IC50 [1]: 5.1 µg/mL (≈ 15.6 µM)
- IC50 [2]: > 5 µg/mL
- IC50 [3]: > 5 µg/mL
- IC50 [4]: > 5 µg/mL
- IC50 [5]: 4.8 µg/mL (≈ 14.7 µM)

SMILES: C/C=C(\C)C(=O)O[C@H]1C[C@](C)(O)[C@]2(O)CC[C@](C)(/C=C3/OC(=O)C(COC)=C31)O2 [SPICATOLIDE E]
- IC50 [2]: > 5 µg/mL
- IC50 [3]: > 5 µg/mL
- IC50 [4]: > 5 µg/mL

SMILES: C=C1CC[C@@H]2[C@H](OC(=O)[C@H]2C)[C@H]2[C@H](C)OC(=O)C[C@@H]12 [SPICATOLIDE H]
- IC50 [2]: > 5 µg/mL
- IC50 [3]: > 5 µg/mL
- IC50 [4]: > 5 µg/mL

— ChEMBL document CHEMBL1141338, “Cytotoxic sesquiterpene lactones from Pseudoelephantopus spicatus” (J Nat Prod, 2007)
